Source: ChEMBL document CHEMBL1151227, “Hyperjovinols A and B: Two new phloroglucinol derivatives from Hypericum jovis with antioxidant activity in cell cultures” (J Nat Prod, 2004)

Tests used:
Fibroblast [1] = experiment: Inhibition of endogenous ROS production in human skin fibroblast assessed as DCF-fluorescence at 100 uM after 4 hrs by DCFH-DA assay relative to control; parameters: scale not given: the % may be the effect or the level left
Fibroblast [2] = experiment: Inhibition of endogenous ROS production in human skin fibroblast assessed as DCF-fluorescence at 10 uM after 4 hrs by DCFH-DA assay relative to control; parameters: scale not given: the % may be the effect or the level left
[3] = Cytotoxicity against human skin fibroblasts assessed as cell viability by trypan blue exclusion assay relative to control; type: cell-based; conditions: fibroblast
In short: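 Normal human skin fibroblasts (lab-derived) grown in MEM with 10% FBS to confluency, then exposed to compounds (diluted from DMSO into medium) for 4 h. Viability was judged against untreated cells by Trypan Blue exclusion, with microscopic inspection for cytotoxicity.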

Structure (SMILES) | Activity (Fibroblast [1]) [%] | Activity (Fibroblast [2]) [%] | Activity [3]
Cc1c(C)c2c(c(C)c1O)CCC(C)(C(=O)O)O2 (stereo not given) [TROLOX] | 55.2 | 81.4 | –
CC(C)=CCC/C(C)=C/COc1cc(O)c(C(=O)C(C)C)c(O)c1 | 61.5 | 92.2 | Non-toxic
CC(C)=CCCC1(C)CCc2c(cc(O)c(C(=O)C(C)C)c2O)O1 (stereo not given) | 62.4 | 94.1 | Non-toxic
CC(C)=CCC/C(C)=C/Cc1c(O)cc(O)c(C(=O)C(C)C)c1O | 50.8 | 79.4 | Non-toxic
CC(C)C(=O)c1c(O)cc2c(c1O)C[C@@H]1C(C)(C)CCC[C@@]1(C)O2 [HYPERJOVINOL B] | 57.1 | 89.7 | Non-toxic
CC(C)=CCCC(C)(O)CCc1c(O)cc(O)c(C(=O)C(C)C)c1O (stereo not given) [HYPERJOVINOL A] | 49.2 | 76.1 | Non-toxic
CC(C)=CCCC1(C)CCc2c(O)cc(O)c(C(=O)C(C)C)c2O1 (stereo not given) | 73 | 81.5 | Non-toxic
